Where “and” joins values, the source holds several entries; their conditions need not be identical. Equal values may be shown once. Read-outs that look alike come from different tables or passages of the source.
What was measured:
[1] = system: HCT-116 (human colon carcinoma) cells; assay: Cytotoxicity assay; assay type: cell-based; settings: for TI (therapeutic index) = (IC50)CCD-18Co/(IC50)cancer cells, HCT-116: 72 h; for IC50: read-out: IC50 HCT-116
[2] = system: Caco-2 (human epithelial colorectal adenocarcinoma) cells; assay: Cytotoxicity assay; settings: for TI (therapeutic index) = (IC50)CCD-18Co/(IC50)cancer cells, Caco-2: 72 h; for IC50: read-out: IC50 Caco-2
[3] = system: CCD-18Co (human colon fibroblasts); assay: Cytotoxicity assay; assay type: cell-based; settings: read-out: IC50 CCD-18Co
[4] = system: supercoiled pBR322 plasmid DNA; assay: Chemical nuclease activity, agarose gel electrophoresis; assay type: biochemical; settings: 50 and 100 μM, 1 h, 37 °C
How it was run: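 Supercoiled pBR322 (0.1 mg/mL) was incubated 1 h with complex in Tris buffer (50 mM Tris, 18 mM NaCl, pH 8.2), in the dark or under UV exposure, aerobic. Loading buffer quench, then 1% agarose gel in TBE (pH 8.2) at 70 V for 1 h. Gels stained with ethidium bromide ([…], 30 min), imaged under UV, and scored for nicked Form II.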

[5] = biological target: human serum albumin (HSA) (Homo sapiens, UniProt P02768); assay: Fluorescence quenching titration of human serum albumin; assay type: binding; settings: for static quenching constant KS: combined quenching analysis
Sequence of human serum albumin (HSA) (P02768 25-609): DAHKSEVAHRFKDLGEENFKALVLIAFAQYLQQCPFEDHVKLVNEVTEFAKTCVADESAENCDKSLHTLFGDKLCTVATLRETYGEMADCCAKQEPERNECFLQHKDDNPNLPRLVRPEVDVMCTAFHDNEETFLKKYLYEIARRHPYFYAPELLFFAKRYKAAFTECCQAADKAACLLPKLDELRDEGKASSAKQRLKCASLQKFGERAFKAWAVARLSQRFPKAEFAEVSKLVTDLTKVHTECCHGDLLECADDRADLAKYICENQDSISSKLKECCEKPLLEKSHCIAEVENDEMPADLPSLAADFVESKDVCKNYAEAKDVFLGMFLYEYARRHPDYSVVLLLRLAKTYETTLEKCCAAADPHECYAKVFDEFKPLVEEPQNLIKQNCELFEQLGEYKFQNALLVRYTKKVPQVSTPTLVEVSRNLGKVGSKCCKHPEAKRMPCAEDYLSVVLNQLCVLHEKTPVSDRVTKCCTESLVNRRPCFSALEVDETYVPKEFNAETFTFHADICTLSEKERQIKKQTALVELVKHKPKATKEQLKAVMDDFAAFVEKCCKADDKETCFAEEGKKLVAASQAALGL

Compound | TI (therapeutic index) = (IC50)CCD-18Co/(IC50)cancer cells, HCT-116 [1] | TI (therapeutic index) = (IC50)CCD-18Co/(IC50)cancer cells, Caco-2 [2] | IC50 ([1]; 24 h incubation) | IC50 ([1]; 48 h incubation) | IC50 ([1]; 72 h incubation) | IC50 ([2]; 24 h incubation) | IC50 ([2]; 48 h incubation) | IC50 ([2]; 72 h incubation) | cleavage of pBR322 DNA [4] | IC50 ([3]; 24 h incubation, normal cells) | IC50 ([3]; 48 h incubation, normal cells) | IC50 ([3]; 72 h incubation, normal cells) | Modified Stern-Volmer K ([5]; 298 K) | Modified Stern-Volmer f (fraction of fluorophore initially accessible) ([5]; 298 K) | Scatchard K ([5]; 298 K) | Scatchard n (number of binding sites) ([5]; 298 K) | Modified Stern-Volmer K ([5]; 303 K) | Modified Stern-Volmer f (fraction of fluorophore initially accessible) ([5]; 303 K) | Scatchard K ([5]; 303 K) | Scatchard n (number of binding sites) ([5]; 303 K) | also measured
COc1cc([C@@H]2c3cc4c(cc3[C@@H](O[C@@H]3O[C@@H]5CO[C@@H](C)O[C@H]5[C@H](O)[C@H]3O)[C@H]3COC(=O)[C@H]23)OCO4)cc(OC)c1O [Etoposide, reference compound] | 3.07 | 2.71 |  |  |  |  |  |  |  |  |  |  |  |  |  |  |  |  |  |  | IC50 ([1]; Homo sapiens, HCT-116, 24 h): 28.9 ± 2 µM; IC50 ([1]; Homo sapiens, HCT-116, 48 h): 26.9 ± 1.5 µM; IC50 ([1]; Homo sapiens, HCT-116, 72 h): 14.3 ± 1.4 µM; IC50 ([2]; Homo sapiens, Caco-2, 24 h): 23 ± 0.9 µM; IC50 ([2]; Homo sapiens, Caco-2, 48 h): 18.9 ± 1.6 µM; IC50 ([2]; Homo sapiens, Caco-2, 72 h): 16.2 ± 1.7 µM; IC50 ([3]; Homo sapiens, CCD-18Co, 24 h): 51.2 ± 1.1 µM; IC50 ([3]; Homo sapiens, CCD-18Co, 48 h): 48.7 ± 3.1 µM; IC50 ([3]; Homo sapiens, CCD-18Co, 72 h): 43.9 ± 1.8 µM
Ga(PhATSC)3·H2O [Complex 3] | 1.33 | 0.97 | 79 ± 1.1 µM | 56 ± 1.7 µM | 32.1 ± 2.4 µM | 78.7 ± 5.3 µM | 58 ± 1.5 µM | 44.1 ± 3.6 µM | both the Form II and Form III (linear DNA) being present | 80.9 ± 2.6 µM | 59.2 ± 2.6 µM | 42.9 ± 1.3 µM | 302000 M⁻¹ | 0.93 | 26300 M⁻¹ | 0.96 | 231000 M⁻¹ | 1.1 | 20800 M⁻¹ | 1.1 | static quenching constant KS ([5]; 298 K): 20400 M⁻¹; static quenching constant KS ([5]; 303 K): 33500 M⁻¹; Modified Stern-Volmer K ([5]; 308 K): 325000 M⁻¹; Modified Stern-Volmer f (fraction of fluorophore initially accessible) ([5]; 308 K): 1.0; Scatchard K ([5]; 308 K): 28800 M⁻¹; Scatchard n (number of binding sites) ([5]; 308 K): 1.1
Ga(EtATSC)3·0.25C2H5OH [Complex 2] | 1.98 | 5 and 5.14 | 49.9 ± 2.5 µM | 43.6 ± 2.1 µM | 30.1 ± 1.1 µM | 23.1 ± 2.1 µM | 18.7 ± 1.7 µM | 11.6 ± 1.1 µM | cleavage of the DNA occurred | 78.6 ± 2.1 µM | 60.6 ± 2 µM | 59.5 ± 2.5 µM | 308000 M⁻¹ | 1.1 | 29700 M⁻¹ | 1.1 | 169000 M⁻¹ | 1.3 | 17600 M⁻¹ | 1.1 | 

Source: publication PMC5152947 (Journal of molecular structure, 2016)
